Calls of active or inactive are those of the source. No cut-off for these calls is given here.
How the values were obtained:
Leishmania donovani [1] = assay: Antileishmanial activity against Leishmania donovani infected in Balb/c mouse at 2 mg/kg/day, ip for 5 consecutive days; type: functional, organism-based
In short: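 Balb/c mice infected with L. donovani; 2 mg/kg/day given intraperitoneally on five consecutive days, total 10 mg/kg.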

[2] = Stability in human plasma by HPLC analysis; type: ADME, cell-free; conditions: read-out: Stability
In short: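 Human plasma was diluted 10-fold in PBS and incubated with 1 mM compound solutions for 0, 2 and 12 h at 37 °C. Samples were quenched with ice-cold acetonitrile, centrifuged, filtered and analysed by C18 reversed-phase HPLC at 25 °C.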

[3] = system: Trypanosoma brucei brucei; assay: Antitrypanosomal activity against Trypanosoma brucei brucei CMP infected in Swiss mouse assessed as change in mean survival time at 10 mg/kg, ip administered as single dose measured up to 30 days; type: functional
In short: (§1)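 Swiss mice infected ip with 10,000 T. b. brucei CMP trypanosomes, randomly grouped (six per batch), then given one ip dose of 100 or 10 mg/kg; controls received pentamidine, melarsamine or excipient. Parasitemia followed at days 2, 3, 4 and 30; deaths recorded by day post-treatment; efficacy as mean survival time minus that of excipient-treated controls (days ± SD).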

Mus musculus [4] = assay: Toxicity in Swiss mouse assessed as death at 10 mg/kg, ip administered as single dose measured up to 30 days; type: organism-based; conditions: in vivo, 720 h; in short: as §1
[5] = Selectivity index, ratio of CC50 for mouse RAW264.7 cells to IC50 for Trypanosoma brucei gambiense FeoITMAP/1893; type: toxicity; conditions: read-out: Ratio CC50/IC50
[6] = system: Trypanosoma brucei gambiense; assay: Trypanocidal activity against Trypanosoma brucei gambiense FeoITMAP/1893 after 72 hrs by resazurin dye based assay; type: functional, organism-based; conditions: FeoITMAP/1893, 72 h
In short: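 T. b. gambiense Feo was grown in supplemented IMDM with 10% FBS. Cells at 4.10⁴/mL were exposed 72 h at 37 °C, 5% CO2 in the dark to two-fold dilutions. Resazurin (450 µM solution) was added for 6 h and read at OD570/OD600. Result given as IC50; pentamidine was the reference.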

Leishmania donovani [7] = assay: Antiparasitic activity against Leishmania donovani LV9 axenic intramacrophage amastigotes infected in mouse RAW264.7 cells incubated for 48 hrs by Sybr Green 1 dye based fluorescence assay; type: functional, organism-based; conditions: LV9, RAW264.7, 48 h
In short: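 RAW 264.7 cells at 2.10⁴/well were infected 24 h with axenic amastigotes at a 16:1 parasite to macrophage ratio, then extracellular parasites were removed. Cells were treated 48 h with two-fold dilutions from 100 µM. They were then lysed (freeze-thaw, proteinase K, 55 °C overnight) and total DNA read by SYBR Green I fluorescence against untreated infected cells. Result given as IC50.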

Mus musculus [8] = assay: Toxicity in Swiss mouse assessed as death at 100 mg/kg, ip administered as single dose measured up to 30 days; type: organism-based; conditions: in vivo, 720 h; in short: as §1
[9] = system: Trypanosoma brucei brucei; assay: Antitrypanosomal activity against Trypanosoma brucei brucei CMP infected in Swiss mouse assessed as change in mean survival time at 100 mg/kg, ip administered as single dose measured up to 30 days; type: functional; in short: as §1
[10] = Cytotoxicity against mouse RAW264.7 cells assessed as reduction in cell viability after 48 hrs by resazurin assay; type: cell-based
In short: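 RAW 264.7 macrophages at 2.10⁴/well were preincubated 24 h, then exposed 48 h at 37 °C, 5% CO2 to two-fold dilutions in DMEM. Resazurin was added for 4 h in the dark and read at OD570/OD600. Result given as CC50.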

Leishmania donovani [11] = assay: Antiparasitic activity against Leishmania donovani LV9 axenic amastigotes incubated for 72 hrs by resazurin dye based assay; type: functional, organism-based; conditions: LV9, 72 h
In short: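 LV9 axenic amastigotes were derived from promastigotes in M-199 at pH 5.5, 37 °C, 5% CO2, and used in log phase. Cells at 10⁶/mL were exposed 72 h to two-fold dilutions from 100 to 0.02 μM. Resazurin was then added for 24 h in the dark and read at OD570/OD600. IC50 is relative to excipient-only controls; miltefosine was the reference.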

[12] = Stability in human liver S9 fraction at 0.1 to 1 mM up to 12 hrs in absence of NADPH; type: ADME, subcellular; conditions: s9, 12 h, 1000 µM
In short: (§2)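 Pooled human liver S9 was diluted 20-fold in PBS (1 mg/ml protein). Compound solutions of 100 μM and 1 mM were incubated 0 and 12 h at 37 °C, with or without 1 mM NADPH.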

[13] = Stability in human liver S9 fraction at 0.1 to 1 mM up to 12 hrs in presence of NADPH; type: ADME, subcellular; conditions: s9, 12 h, 1000 µM; in short: as §2

With `NC1CCC(NCCCN(Cc2ccc(F)cc2)Cc2ccc(F)cc2)CC1` (stereo not drawn) the Activity (Leishmania donovani [1]) was “inactive”, the half-life [2] was over 12 h and the Survival [3] was 0 days. For the same molecule, the Activity (Mus musculus [4]) was “Non-Toxic”, the selectivity ratio [5] was 11 and the IC50 [6] was 0.4 µM. The IC50 (Leishmania donovani [7]) was 12.4 µM, the Activity (Mus musculus [8]) was “Toxic” and the Survival [9] was -2.3 days. For the same molecule, the CC50 at 48 h [10] was 4.4 µM, the IC50 (Leishmania donovani [11]) was 44.4 µM and the Stability [12] was “Stable”. The Stability [13] was “Stable”.
